In test [1] the test system is 3T3-L1. The test is described as follows: In vitro fold stimulation of glucose transporter protein in 3T3-L1 adipocytes at a concentration of 10 uM. Type of test: functional, Mus musculus. An outline of the steps:
(§1)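 Differentiated 3T3-L1 adipocytes (days 7–11 after start of differentiation) exposed to compound in DMEM + 10% FBS, 0.1% DMSO final, medium renewed with fresh drug after 24 h, total 48 h. Triton X-100/EDTA/DTT extracts dot-blotted, probed with affinity-purified rabbit anti-GLUT1 (0.5 μg/mL) then 125I goat anti-rabbit IgG, gamma-counted; transporter quantified against basal-extract standard curve, fold over DMSO control.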

Test [2] concerns 3T3-L1. Kind of test: In vitro fold stimulation of glucose transporter protein in 3T3-L1 adipocytes at a concentration of 30 uM. The class given is functional, Mus musculus. The method in brief:
as §1

Test [3] in a line: In vitro stimulation of 2-Deoxyglucose uptake in L6 myocytes from rat skeletal myoblasts at a concentration of 10 uM. The class given is functional. An outline of the steps: (§2)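 Rat L6 myoblasts grown 14 days in MEMalpha + 2% FBS to fuse into myocytes, then serum-depleted 5 h. Uptake of 0.1 mM [1-14C]2-deoxyglucose in Dulbecco's PBS (+Ca, Mg) for 10 min at room temperature, stopped by ice-cold saline washes. Cells dissolved in 0.1 M NaOH and scintillation counted. Reported relative to 1 µM insulin set at 1.0.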

The nature of test [4]: In vitro stimulation of 2-Deoxyglucose uptake in L6 myocytes from rat skeletal myoblasts at a concentration of 3 uM. Type of test: functional. The method in brief: as §2
Test [5] can be described thus: In vitro stimulation of 2-Deoxyglucose uptake in L6 myocytes from rat skeletal myoblasts at a concentration of 30 uM. Type of test: functional. An outline of the steps:
as §2

In test [6] the test system is Mus musculus. The test is described as follows: In vivo percent glucose normalization in mice at a concentration of 25 mg/kg. The class given is functional. An outline of the steps:
(§3)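 Six- to eight-week-old C57BL/6J-ob/ob mice, acclimated 1 week, bled retroorbitally before treatment. Oral gavage once daily for four days in 0.25% (w/v) methylcellulose in water, unadjusted pH. Bled again 24 h after the fourth dose. Plasma glucose read by hexokinase UV method. Expressed as % normalization: vehicle = 0%, ciglitazone 50 mg/kg = 100%.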

Test [7] concerns Mus musculus. Kind of test: Compound was evaluated for in vivo for % glucose normalization in mice at a concentration of 10 mg/kg. The class given is functional. The method in brief:
as §3

Test [8] has as its system Mus musculus. Kind of test: Compound was evaluated for in vivo for % glucose normalization in mice at a concentration of 5 mg/kg. The class given is functional. An outline of the steps: as §3

Consider `O=C1NC(=O)C(Cc2ccc3c(c2)CC(C2CCCCC2)O3)S1` (stereo not given), for which the values for the GT fold stimulation in the test on 3T3-L1 [1] and in the test with 3T3-L1 [2] were 1.25 and 1.42, respectively. For the same compound, the values for the 2-DG uptake stimulation in test [3], in test [4] and in test [5] were 1.85, 1.1 and 1.66, respectively. Also, the Glucose normalisation in the test with Mus musculus [6] was determined as 23%.

For the compound `O=C1NC(=O)C(Cc2ccc3c(c2)CC(CC2CCCCC2)O3)S1` (stereo not given), the figures for the GT fold stimulation in the test with 3T3-L1 [1] and in the test on 3T3-L1 [2] were 1.14 and 1.41, respectively. For the same compound, the 2-DG uptake stimulation in test [3] turned out to be 1.39; in test [4] it was 0.88; in test [5], 1.71. The Glucose normalisation with Mus musculus [6] turned out to be 19%.

For the compound `CC1(C2Cc3cc(CC4SC(=O)NC4=O)ccc3O2)CCCCC1` (stereo not given), the GT fold stimulation came to 1.11 in the test with 3T3-L1 [1] and 1.22 in the test with 3T3-L1 [2]. In addition, the Glucose normalisation in the test with Mus musculus [7] worked out at 33%; in the test with Mus musculus [6], 80%. The 2-DG uptake stimulation worked out at 0.93 in test [3], 0.8 in test [4] and 1.67 in test [5].

Turning to `O=C1NC(=O)C(Cc2ccc3c(c2)CC(c2ccccc2)O3)S1` (stereo not given), the values for the GT fold stimulation in the test on 3T3-L1 [1] and in the test with 3T3-L1 [2] were 1.14 and 1.42, respectively. Further, the Glucose normalisation in the test with Mus musculus [7] was 6%; in the test on Mus musculus [6] it was 85%. For the same compound, the results for the 2-DG uptake stimulation in test [3], in test [4] and in test [5] were 0.99, 0.76 and 1.3, respectively.

Turning to `O=C1NC(=O)C(Cc2ccc3c(c2)CCC2(CCCCC2)O3)S1` (stereo not given), the GT fold stimulation in the test with 3T3-L1 [1] is listed as 0.97; in the test on 3T3-L1 [2], 1.2. Also, the 2-DG uptake stimulation in test [3] worked out at 1.52; in test [4] it was 0.97; in test [5], 1.22. Moreover, the Glucose normalisation in the test with Mus musculus [6] is given as 35%.

Consider `O=C1NC(=O)C(Cc2ccc3c(c2)C(c2ccccc2)CO3)S1` (stereo not given), for which the values for the GT fold stimulation with 3T3-L1 [1] and in the test on 3T3-L1 [2] were 1.13 and 1.19, respectively. In addition, the 2-DG uptake stimulation in test [3] is 1.24; in test [4], 1.05; in test [5], 1.42. The Glucose normalisation in the test with Mus musculus [6] is 32%.

Consider `COc1ccc(CC2CCc3cc(CC4SC(=O)NC4=O)ccc3O2)cc1` (stereo not given), for which the GT fold stimulation with 3T3-L1 [1] amounted to 1.08; in the test with 3T3-L1 [2], 1.21. The Glucose normalisation with Mus musculus [7] amounted to 68%; with Mus musculus [8] it was 10%; in the test on Mus musculus [6], 85%. The 2-DG uptake stimulation in test [3] was determined as 1.15; in test [4] it was 0.92; in test [5] it was 0.69.

As for `O=C1NC(=O)C(Cc2ccc3c(c2)CCC(Cc2ccccn2)O3)S1` (stereo not given), the GT fold stimulation in the test on 3T3-L1 [1] stood at 1.48; in the test with 3T3-L1 [2] it was 1.42. Also, the Glucose normalisation in the test on Mus musculus [7] came to 49%; with Mus musculus [6], 74%. Moreover, the results for the 2-DG uptake stimulation in test [3], in test [4] and in test [5] were 0.96, 0.76 and 0.96, respectively.

For `O=C1NC(=O)C(Cc2ccc3c(c2)CCC(c2ccccc2)O3)S1` (stereo not given), the GT fold stimulation in the test on 3T3-L1 [1] was 1.05; with 3T3-L1 [2], 1.37. The values for the Glucose normalisation in the test with Mus musculus [7] and with Mus musculus [6] were 0% and 70%, respectively. Further, the 2-DG uptake stimulation is recorded as 0.95 in test [3], 0.78 in test [4] and 1.15 in test [5].

`CCC1(CC)CCc2cc(CC3SC(=O)NC3=O)ccc2O1` (stereo not given): the GT fold stimulation in the test on 3T3-L1 [1] is reported as 1.08; in the test on 3T3-L1 [2], 1.21. Further, the values for the 2-DG uptake stimulation in test [3], in test [4] and in test [5] were 1.33, 1.01 and 1.38, respectively. Further, in the test with Mus musculus [6], the Glucose normalisation is on record as 24%.

In the case of `O=C1NC(=O)C(Cc2ccc3c(c2)CC[C@@H](Cc2ccccc2)O3)S1` (stereo not given in full), the GT fold stimulation turned out to be 1.13 in the test with 3T3-L1 [1] and 1.17 in the test on 3T3-L1 [2]. Further, the values for the Glucose normalisation in the test with Mus musculus [7], with Mus musculus [8] and in the test on Mus musculus [6] were 47%, 41% and 73%, respectively. The 2-DG uptake stimulation in test [3] was 0.9; in test [4] it was 0.77; in test [5] it was 1.23.

On to `O=C1NC(=O)C(Cc2ccc3c(c2)CC2(CCCCC2)O3)S1` (stereo not given), for which the GT fold stimulation came out at 1.15 in the test on 3T3-L1 [1] and 1.36 with 3T3-L1 [2]. Besides, the values for the 2-DG uptake stimulation in test [3], in test [4] and in test [5] were 1.28, 0.85 and 1.62, respectively. Further, the Glucose normalisation in the test on Mus musculus [6] came to 56%.

Turning to `O=C1NC(=O)C(Cc2ccc3c(c2)CCC(CC2CCCCC2)O3)S1` (stereo not given), the GT fold stimulation with 3T3-L1 [1] amounted to 1.02; in the test with 3T3-L1 [2], 1.28. In addition, the 2-DG uptake stimulation is recorded as 1.55 in test [3], 1.14 in test [4] and 0.68 in test [5]. Moreover, the Glucose normalisation in the test with Mus musculus [6] is on record as 7%.

In the case of `O=C1NC(=O)C(Cc2ccc3c(c2)CCC(Cc2ccccc2)(Cc2ccccc2)O3)S1` (stereo not given), the values for the GT fold stimulation with 3T3-L1 [1] and with 3T3-L1 [2] were 1.03 and 1.23, respectively. Moreover, the 2-DG uptake stimulation was 0.86 in test [3], 0.73 in test [4] and 0.44 in test [5]. The compound further registered a Glucose normalisation in the test with Mus musculus [6] of 12%.

With `O=C1NC(=O)C(Cc2ccc3c(c2)C(Cc2ccccc2)CO3)S1` (stereo not given), the GT fold stimulation in the test on 3T3-L1 [1] came out at 1.09; in the test with 3T3-L1 [2], 1.31. In addition, the 2-DG uptake stimulation in test [3] is listed as 1.25; in test [4] it was 0.85; in test [5], 1.4. The compound further came in with a Glucose normalisation with Mus musculus [6] of 0%.

Turning to `O=C1NC(=O)C(Cc2ccc3c(c2)CCC(Cc2ccc(O)cc2)O3)S1` (stereo not given), the figures for the GT fold stimulation with 3T3-L1 [1] and with 3T3-L1 [2] were 1.25 and 1.34, respectively. Also, the Glucose normalisation in the test with Mus musculus [7] was 55%; with Mus musculus [6], 100%. In addition, the 2-DG uptake stimulation in test [3] is 1.24; in test [4], 1.04; in test [5], 1.03.

As for `O=C1NC(=O)C(Cc2ccc3c(c2)CCC2(CCCCCC2)O3)S1` (stereo not given), the GT fold stimulation in the test on 3T3-L1 [1] worked out at 0.94; with 3T3-L1 [2], 1.12. The 2-DG uptake stimulation in test [3] stood at 0.99; in test [4] it was 1.32; in test [5], 0.43. The Glucose normalisation in the test on Mus musculus [6] came to 0%.

On to `O=C1NC(=O)C(Cc2ccc3c(c2)CC2(CCCCC2)CO3)S1` (stereo not given), for which the GT fold stimulation with 3T3-L1 [1] turned out to be 0.8; with 3T3-L1 [2], 1.23. The Glucose normalisation is listed as 6% in the test with Mus musculus [7] and 68% in the test with Mus musculus [6]. The 2-DG uptake stimulation is on record as 1.27 in test [3], 1.15 in test [4] and 1.38 in test [5].

In the case of `CC1(COc2ccc(CC3SC(=O)NC3=O)cc2)CCCCC1` (stereo not given) [CIGLITAZONE], the GT fold stimulation is 1.49 in the test on 3T3-L1 [1] and 1.51 in the test on 3T3-L1 [2]. Also, the Glucose normalisation turned out to be 52% in the test with Mus musculus [7] and 84% in the test with Mus musculus [6]. The 2-DG uptake stimulation turned out to be 1.02 in test [3], 0.82 in test [4] and 0.68 in test [5].

The record behind these values is ChEMBL document CHEMBL1125908, “Substituted dihydrobenzopyran and dihydrobenzofuran thiazolidine-2,4-diones as hypoglycemic agents” (1991).
